# An excerpt weighted towards active compounds, which were near 4.6% of everything screened.
# M18AAP inhibitor – PfM18AAP inhibitors, malaria aminopeptidase, primary screen, biochemical, QFRET, recombinant enzyme | M18 aspartyl aminopeptidase (Plasmodium falciparum 3D7) | H-Glu-NHMec fluorogenic cleavage | inhibition, % at 7.35 µM | 1.2% of 290,000 active;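 active = inhibition above the campaign mean inhibition over all tested compounds plus 3 SD, cut at about 28% in these data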;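 note: 0% = plate median of test compound wells and 100% = 2 mM ZnCl2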
# UCH37 inh – inhibitors of human UCH37 deubiquitinase, primary screen, biochemical, Ub-AMC cleavage, fluorescence; purified proteasome/UCH37; inhibition, % (test concentration not listed); 0.33% of 330,000 active;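 active = mean inhibition over replicate wells above about 20%, limit read from the data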;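 note: 0% = compound-free wells with enzyme and 100% = wells lacking proteasome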
#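 Schedule: 30 min plus 25 min, room temperature / Material: human UCH37 within purified proteasomes / Technique: AMC fluorescence intensity at 355/460 nm / Buffer or medium: pH 7.4 Tris-HCl (50 mM) with ovalbumin, ATP-MgCl2, DTT / Controls: wells without proteasome as full block, compound-free enzyme plus substrate as uninhibited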
# FAS-TE inh – FAS thioesterase domain inhibitors, primary screen, biochemical, fluorescence intensity, uHTS; recombinant FAS-TE, OMFH fluorogenic substrate, fluorescence endpoint; inhibition, % at 15 µM; 0.67% of 360,000 active;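 active = compounds whose normalised, plate-corrected inhibition of enzyme fluorescence in the single-dose primary screen is 50% or more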;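 note: 0% = DMSO with enzyme and 100% = substrate without enzyme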
# Target sequence (P49327 whole entry, looked up, the tested form may be a part): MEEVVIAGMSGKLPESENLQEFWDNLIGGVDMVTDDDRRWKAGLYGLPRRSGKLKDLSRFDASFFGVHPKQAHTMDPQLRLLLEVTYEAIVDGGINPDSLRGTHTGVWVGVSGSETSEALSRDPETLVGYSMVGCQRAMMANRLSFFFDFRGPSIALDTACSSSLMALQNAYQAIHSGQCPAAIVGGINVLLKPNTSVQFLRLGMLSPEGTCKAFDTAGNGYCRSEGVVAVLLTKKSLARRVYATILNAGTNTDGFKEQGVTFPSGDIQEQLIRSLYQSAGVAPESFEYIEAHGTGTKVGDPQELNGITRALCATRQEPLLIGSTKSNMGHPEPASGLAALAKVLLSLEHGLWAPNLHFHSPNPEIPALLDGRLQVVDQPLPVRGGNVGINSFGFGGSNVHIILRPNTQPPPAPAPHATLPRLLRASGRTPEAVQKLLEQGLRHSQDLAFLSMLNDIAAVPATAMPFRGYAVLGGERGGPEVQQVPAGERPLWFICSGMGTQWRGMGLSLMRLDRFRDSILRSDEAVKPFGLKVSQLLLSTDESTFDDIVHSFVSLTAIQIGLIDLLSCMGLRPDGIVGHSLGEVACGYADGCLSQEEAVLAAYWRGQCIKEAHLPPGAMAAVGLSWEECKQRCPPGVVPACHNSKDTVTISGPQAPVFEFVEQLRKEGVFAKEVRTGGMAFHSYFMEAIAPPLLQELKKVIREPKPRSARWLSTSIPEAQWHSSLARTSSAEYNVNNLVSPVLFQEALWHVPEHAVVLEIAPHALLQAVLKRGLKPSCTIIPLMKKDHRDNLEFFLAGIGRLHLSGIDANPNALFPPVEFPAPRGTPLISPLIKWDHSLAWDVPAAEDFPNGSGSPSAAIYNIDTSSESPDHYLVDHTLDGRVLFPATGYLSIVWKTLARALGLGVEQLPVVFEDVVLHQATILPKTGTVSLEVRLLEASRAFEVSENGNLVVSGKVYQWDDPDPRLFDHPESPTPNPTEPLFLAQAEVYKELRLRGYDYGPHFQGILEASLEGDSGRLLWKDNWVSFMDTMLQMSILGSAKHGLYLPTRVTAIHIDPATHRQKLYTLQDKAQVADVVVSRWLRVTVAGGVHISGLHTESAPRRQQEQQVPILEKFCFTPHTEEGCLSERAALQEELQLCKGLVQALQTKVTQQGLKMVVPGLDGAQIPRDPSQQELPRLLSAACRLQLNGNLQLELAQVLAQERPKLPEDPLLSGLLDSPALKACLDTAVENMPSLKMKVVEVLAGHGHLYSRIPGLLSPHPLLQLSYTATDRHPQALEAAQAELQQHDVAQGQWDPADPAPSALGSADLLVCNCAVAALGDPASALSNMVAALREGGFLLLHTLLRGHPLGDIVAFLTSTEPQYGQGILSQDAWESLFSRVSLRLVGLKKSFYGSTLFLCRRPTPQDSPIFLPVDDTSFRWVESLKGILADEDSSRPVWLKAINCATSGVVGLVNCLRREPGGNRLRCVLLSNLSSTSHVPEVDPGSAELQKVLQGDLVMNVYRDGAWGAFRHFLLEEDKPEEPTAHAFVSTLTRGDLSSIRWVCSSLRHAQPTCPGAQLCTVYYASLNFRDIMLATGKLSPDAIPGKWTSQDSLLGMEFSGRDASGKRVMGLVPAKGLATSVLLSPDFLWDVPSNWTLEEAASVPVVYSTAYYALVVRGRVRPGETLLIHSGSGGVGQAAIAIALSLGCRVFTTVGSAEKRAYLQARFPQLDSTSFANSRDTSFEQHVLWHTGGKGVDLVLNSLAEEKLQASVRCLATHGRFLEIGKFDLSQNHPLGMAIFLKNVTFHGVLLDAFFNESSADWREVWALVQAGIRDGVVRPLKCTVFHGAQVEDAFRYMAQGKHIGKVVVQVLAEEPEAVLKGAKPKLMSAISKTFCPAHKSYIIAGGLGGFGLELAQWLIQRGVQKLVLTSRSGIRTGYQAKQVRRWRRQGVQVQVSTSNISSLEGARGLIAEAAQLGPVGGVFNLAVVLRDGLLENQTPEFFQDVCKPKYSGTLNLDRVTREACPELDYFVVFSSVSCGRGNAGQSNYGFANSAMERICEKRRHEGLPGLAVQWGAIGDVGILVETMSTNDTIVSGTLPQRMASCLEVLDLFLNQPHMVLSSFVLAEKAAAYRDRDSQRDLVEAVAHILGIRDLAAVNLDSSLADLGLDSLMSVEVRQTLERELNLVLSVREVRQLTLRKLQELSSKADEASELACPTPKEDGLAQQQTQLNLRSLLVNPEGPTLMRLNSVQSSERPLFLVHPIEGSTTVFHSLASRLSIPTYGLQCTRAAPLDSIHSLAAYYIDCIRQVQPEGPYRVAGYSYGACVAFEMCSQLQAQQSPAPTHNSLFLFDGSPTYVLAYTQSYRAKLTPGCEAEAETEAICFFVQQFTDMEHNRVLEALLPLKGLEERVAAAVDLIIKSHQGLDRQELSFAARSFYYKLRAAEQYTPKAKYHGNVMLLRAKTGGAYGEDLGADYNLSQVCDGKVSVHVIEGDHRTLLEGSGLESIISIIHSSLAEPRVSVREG
# ALR H2O2 inh – inhibitors of human ALR sulfhydryl oxidase, primary screen, biochemical, H2O2 detection, HRP-luminol luminescence, single point. FAD-linked sulfhydryl oxidase ALR (Homo sapiens), P55789. purified ALR, DTT oxidation. inhibition, % (concentration not given with the values). 3.8% of 290,000 active;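 active = mean replicate inhibition above about 79%, with every replicate also reaching it, limit read from the data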
# Rtt109 HAT inh – inhibitors of C. albicans Rtt109/Vps75 HAT, primary screen, biochemical, ThioGlo CoA-SH fluorescence, plate reader | Histone acetyltransferase RTT109 (Candida albicans (strain SC5314 / ATCC MYA-2876)), … | inhibition, % at 34.9 µM | purified Rtt109/Vps75, 4 h | 0.16% of 330,000 active | AID 540336, 2011;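 active = inhibition of at least 50% in every replicate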
# HDAC3 inhib – HDAC3 deacetylase inhibitors, primary screen, biochemical, fluorescence, cell-free homogeneous; Histone deacetylase 3 (Homo sapiens), O15379; 0.15% of 320,000 active; inhibition, % at 8.3 µM; recombinant HDAC3, fluorogenic peptide/trypsin coupled; AID 2718, 2010; in the data active = inhibition above about 26%, passing the limit was not always enough
# The depositor's hits bear a star; i = inactive; . = no result shown.
SMILES,M18AAP inhibitor,UCH37 inh,FAS-TE inh,ALR H2O2 inh,Rtt109 HAT inh,HDAC3 inhib
O=C(Nc1ccc(N2CCCCC2)cc1)C1CCCN1S(=O)(=O)c1ccc(F)cc1 (centres undefined),.,-1,-2,80*,-1,2
O=C(Nc1cccc(S(=O)(=O)N2CCCC2)c1)c1cccc(S(=O)(=O)N2CCOCC2)c1,.,6,6,97*,19,2
COc1cccc(-c2nc(CS(=O)(=O)CC(=O)NCC(C)c3ccccc3)c(C)o2)c1 (centres undefined),-2,3,13,65,1,6
COc1ccc(OCC(O)CN2CCN(c3ccc(Cl)cc3)CC2)cc1 (centres undefined),-1,6,-1,1,2,5
Clc1nc(CN2CCCCC2)nc2sc3c(c12)CCCC3,0,-5,2,19,4,-2
COc1cccc(C2c3[nH]c4ccccc4c3C[C@H]3C(=O)N(C)CC(=O)N23)c1 (some centres undefined),-6,5,0,98*,3,2
Cc1c(CCCC(=O)O)sc(N)c1C(=O)c1cccc(C(F)(F)F)c1,.,2,-1,96*,17,-7
CCCn1cc(S(=O)(=O)CC(=O)NC2CCCCC2)c2ccccc21,-11,4,-8,0,51*,-8
COc1nc(Nc2ccc(C(C)C)cc2)nc(OC)n1,-4,4,4,7,.,1
CCC(=O)Nc1ccc2c(c1)nc1n2CCSC1,-2,-1,-11,99*,.,0
Cc1cc(Nc2ccccc2)n(CCOC(=O)COc2ccccc2)n1,-14,2,2,98*,-6,12
CC(=O)Nc1cccc(-c2csc(Nc3ccc(C)cn3)n2)c1,-6,4,-1,99*,18,8
COc1cccc(-c2nc(CS(=O)(=O)CC(=O)N3CCN(C)CC3)c(C)o2)c1,-8,4,-8,97*,9,-7
CCCc1cc(=O)[nH]c(SCC(=O)c2ccc3c(c2)NC(=O)CO3)n1,4,-1,-1,97*,12,4
Cc1cccc(N2CCN(C(=O)CCCn3c(=O)[nH]c4ccsc4c3=O)CC2C)c1 (centres undefined),1,-1,-3,98*,4,0
COc1ccc(C(C)=NNC(=O)OC(C)(C)C)cc1[N+](=O)[O-],.,6,.,.,.,.
CCN(c1ccc(OC)cc1)S(=O)(=O)c1nnc(NC(=O)COc2ccc(C)cc2)s1,-16,0,3,-8,57*,-4
CN(Cc1cc(=O)n2ccsc2n1)c1ccccc1,2,-4,2,98*,1,12
Cn1c(O)c(C=Nc2ccc(N3CCOCC3)cc2)c(=O)n(C)c1=S,18,34*,-39,.,.,.
COc1cc(-c2n[nH]c(=S)n2C(C)c2ccccc2)cc(OC)c1OC (centres undefined),-8,3,-1,93*,0,-1
Cc1ccc2c(c1)[C@H]1[C@H](CO2)[C@H](c2ccccc2)[C@]2(C)C(=O)N(Cc3ccc(F)cc3)CC(=O)N12,.,0,24,2,-3,-3
O=C(/C=C/c1ccccc1)Nn1cnc2ccccc2c1=O,1,3,-7,1,-3,0
O=C(NN=Cc1ccccc1Br)c1ccc(CSc2cccc3cccnc23)cc1,.,-34,.,.,.,.
Cc1cc(=O)oc2cc3c(cc12)OCCN3,2,i,-4,97*,i,-112
CON=CCC(=O)Nc1ccc(Cl)c(Cl)c1,.,-4,.,.,.,.
SMILES,M18AAP inhibitor,UCH37 inh,FAS-TE inh,ALR H2O2 inh,Rtt109 HAT inh,HDAC3 inhib
Cc1ccc(-c2n[nH]c(=S)n2N=Cc2cccs2)cc1,.,5,.,.,.,.
Cc1cccc([C@@H]2[C@@H]3C(=O)N(Cc4ccccc4)C(=O)[C@@H]3[C@]3(CC(C)C)C(=O)N(c4cccc(Br)c4)C(=O)N23)c1,3,5,88*,.,3,1
CCOc1cc(C=NNC(=O)c2ccc(NC(=O)CC)cc2)ccc1OC(=O)c1ccccc1,.,6,.,.,.,.
CNc1nc(NN=Cc2cc3c(cc2[N+](=O)[O-])OCO3)nc(Nc2ccccc2)n1,.,7,.,.,.,.
CC(=O)NN1C(=O)c2ccccc2NC1c1ccccn1 (centres undefined),40*,-236,-12,-2,-43,-12
Cn1c(N2CCOCC2)c(C=NOC(=O)c2ccc(F)cc2)c2ccccc21,.,-4,.,.,.,.
COc1ccc(CNC(=O)CC(C)=NNC(=O)COc2ccc(Br)cc2)cc1,.,5,.,.,.,.
Cc1cc(C)n(N=Cc2c[nH]c3ccccc23)c(=O)c1,.,2,.,.,.,.
COc1cccc(CNc2ccc(S(N)(=O)=O)cc2)c1OC,6,1,-2,0,-5,-2
CN(C)c1ccc(C(=O)Nc2nc3c(s2)CCCC3)cc1,11,-6,12,96*,10,3
O=C(Nc1nnc(-c2ccc(F)cc2)o1)c1ccco1,.,7,-1,96*,9,1
N#Cc1ccc(-n2c(-c3ccccc3)nnc2-c2ccccc2)cc1C#N,-1,-18,43,-4,-3,-7
Cc1cc(C)c2cccc(N)c2n1,-1,6,4,-10,.,-3
COc1ccc(C2=CSC3=NCCN23)cc1OC,1,1,-58,96*,1,4
Cc1cc(N/N=C/c2c[nH]c3ccccc23)c2ccccc2n1,3,.,8,49,7,-1
Nc1cc(C(F)(F)F)ccc1C(=O)O,-9,.,-2,97*,-1,-18
COc1cc(C(=O)NN=C2CCS(=O)(=O)c3ccc(F)cc32)cc(OC)c1OC,.,6,.,.,.,.
CC(C)Cc1c(O)nc(SCC(=O)N2CCCCCC2)[nH]c1=O,4,5,-4,97*,-55,2
CCOC(=O)c1c(N2C(=O)Nc3ccccc3N2O)sc2c1CCCCC2,3,1,-12,95*,-12,1
NNC(=O)c1ccc(COc2cccc3cccnc23)cc1,-9,3,-5,98*,.,2
Cn1ncc(SCc2ccccc2)c(Cl)c1=O,-1,1,0,3,-1,-7
CC(Nc1ccc2c(c1)OCCO2)C(=O)Nc1ccc2c(c1)OCO2 (centres undefined),0,4,-2,96*,0,0
CCNC(=S)NN=Cc1ccc(OCc2ccc(C(=O)OC)cc2)cc1,.,1,.,.,.,.
